Experimental findings from ChEMBL document CHEMBL5661979, “Pharmacological inhibition of BMK1 suppresses tumor growth through promyelocytic leukemia protein” (Cancer Cell, 2010) are described below.

Each structure is given as a SMILES string. pIC50: −log10 of the molar value. The source made the active and inactive calls. The rule behind the calls is not given here.

The target of assay [1] is Glycogen synthase kinase-3 beta (Homo sapiens, UniProt P49841). Put plainly: Inhibition of GSK3B isoform 2 in human HeLa cells lysate at 50 uM pre incubated for 15 mins followed by ATP acyl phosphate probe addition and measured after 10 mins by LC-MS/MS analysis relative to control. To be noted: time 25.0 min. It counts as subcellular.
Sequence of Glycogen synthase kinase-3 beta (P49841 whole entry, looked up, canonical isoform): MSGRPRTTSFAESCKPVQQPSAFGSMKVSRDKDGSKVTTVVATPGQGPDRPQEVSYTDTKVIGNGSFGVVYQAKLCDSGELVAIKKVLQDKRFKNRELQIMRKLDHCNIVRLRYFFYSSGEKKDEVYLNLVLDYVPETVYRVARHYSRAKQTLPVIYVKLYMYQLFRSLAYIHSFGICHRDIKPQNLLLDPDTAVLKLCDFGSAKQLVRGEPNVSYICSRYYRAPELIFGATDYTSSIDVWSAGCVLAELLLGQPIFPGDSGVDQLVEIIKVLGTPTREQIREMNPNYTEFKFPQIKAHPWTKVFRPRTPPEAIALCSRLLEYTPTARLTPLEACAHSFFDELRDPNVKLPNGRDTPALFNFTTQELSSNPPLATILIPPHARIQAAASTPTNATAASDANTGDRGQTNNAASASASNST
Assay [2] addresses Cyclin-dependent kinase 2 (Homo sapiens, UniProt P24941). Put plainly: Inhibition of CDK2 K2 site in human HeLa cells lysate at 2 uM pre incubated for 15 mins followed by ADP acyl phosphate probe addition and measured after 10 mins by LC-MS/MS analysis relative to control. It counts as subcellular. To be noted: time 25.0 min. In a few lines:
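KiNativ profiling in HeLa lysate (5 mg/mL total protein). Lysate incubated 15 min with inhibitor at 50, 10, 2, 0.8 or 0 μM. ATP or ADP acylphosphate probe then added (5 μM final) and reacted 10 min. Reaction stopped with urea and analysed by targeted MS, using up to four fragment ions per kinase peptide-probe conjugate. % inhibition taken against untreated lysate. Run in duplicate.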

Assay [3] has as its target Inhibitor of nuclear factor kappa-B kinase subunit alpha (Homo sapiens, UniProt O15111). Description: Inhibition of IKKA in human HeLa cells lysate pre incubated for 15 mins followed by ATP acyl phosphate probe addition and measured after 10 mins by LC-MS/MS analysis. It counts as subcellular.
Assay [4] relates to HeLa. Description: Antiproliferative activity against human HeLa cells over expressing BMK1 assessed as reduction in cell viability at 5 uM after 48 hrs by MTT assay. It counts as functional, cell-based. In a few lines:
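HeLa cells were infected with empty adenovirus or adenovirus encoding dominant-negative BMK1(AEF). After 24 hr they were treated with or without 5 μM drug for 48 hr and read by MTT. % growth inhibition = (1 − MTT of group / MTT of Ad-EV-only cells) × 100. n = 3.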

Assay [5] deals with T1, Mixed lineage kinase domain-like protein (Homo sapiens) (UniProt Q8NB16).
T1 sequence (whole entry): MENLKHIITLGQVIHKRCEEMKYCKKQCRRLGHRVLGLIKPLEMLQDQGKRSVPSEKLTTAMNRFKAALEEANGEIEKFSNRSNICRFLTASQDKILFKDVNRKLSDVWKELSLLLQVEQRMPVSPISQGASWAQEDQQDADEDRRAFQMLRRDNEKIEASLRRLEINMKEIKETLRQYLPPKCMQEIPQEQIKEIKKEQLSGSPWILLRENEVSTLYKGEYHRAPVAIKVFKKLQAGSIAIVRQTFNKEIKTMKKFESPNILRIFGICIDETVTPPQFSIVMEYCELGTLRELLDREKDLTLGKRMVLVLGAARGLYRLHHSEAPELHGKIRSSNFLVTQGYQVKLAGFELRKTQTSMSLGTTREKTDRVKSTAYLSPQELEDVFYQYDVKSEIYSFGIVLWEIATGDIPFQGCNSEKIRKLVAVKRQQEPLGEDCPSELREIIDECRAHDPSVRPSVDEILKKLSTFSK
Put plainly: Inhibition of MLKL in human HeLa cells lysate at 50 uM pre incubated for 15 mins followed by ADP acyl phosphate probe addition and measured after 10 mins by LC-MS/MS analysis relative to control. It counts as subcellular. The note with it: time 25.0 min.

Assay [6] deals with T2, Scaffold protein ILK (Homo sapiens) (UniProt Q13418).
T2 sequence (whole entry): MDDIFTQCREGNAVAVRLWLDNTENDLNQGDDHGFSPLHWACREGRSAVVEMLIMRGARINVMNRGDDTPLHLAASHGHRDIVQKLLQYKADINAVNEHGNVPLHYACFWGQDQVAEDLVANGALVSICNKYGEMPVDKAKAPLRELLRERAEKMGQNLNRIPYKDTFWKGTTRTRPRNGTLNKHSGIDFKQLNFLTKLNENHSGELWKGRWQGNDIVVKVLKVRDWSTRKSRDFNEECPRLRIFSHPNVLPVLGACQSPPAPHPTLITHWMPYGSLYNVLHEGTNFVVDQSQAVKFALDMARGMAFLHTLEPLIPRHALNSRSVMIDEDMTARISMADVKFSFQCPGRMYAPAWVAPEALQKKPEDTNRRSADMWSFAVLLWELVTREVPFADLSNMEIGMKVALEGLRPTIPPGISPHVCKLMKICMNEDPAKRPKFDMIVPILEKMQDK
Put plainly: Inhibition of ILK in human HeLa cells lysate at 2 uM pre incubated for 15 mins followed by ATP acyl phosphate probe addition and measured after 10 mins by LC-MS/MS analysis relative to control. It counts as subcellular. To be noted: time 25.0 min.

Assay [7] in a line: Inhibition of CK1g1/g2/g3 in human HeLa cells lysate at 50 uM pre incubated for 15 mins followed by ADP acyl phosphate probe addition and measured after 10 mins by LC-MS/MS analysis relative to control. The note with it: 25 min, condition cancer.
Assay [8] has as its target Serine/threonine-protein kinase ATR (Homo sapiens, UniProt Q13535). Put plainly: Inhibition of ATR in human HeLa cells lysate at 50 uM pre incubated for 15 mins followed by ATP acyl phosphate probe addition and measured after 10 mins by LC-MS/MS analysis relative to control. The note with it: time 25.0 min. It counts as subcellular. The gist of the method: (§1)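 KiNativ-type profiling in HeLa lysate (5 mg/mL total protein). Lysate preincubated 15 min with inhibitor at 50, 10, 2, 0.8 or 0 μM, then ATP or ADP acylphosphate probe added (5 μM final) for 10 min. Reaction stopped with urea and analysed by targeted MS, using up to four fragment ions per kinase peptide-probe conjugate. % inhibition calculated against untreated lysate. Duplicate reactions.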

Assay [9] has as its target Serine/threonine-protein kinase PLK1 (Homo sapiens, UniProt P53350). Description: Inhibition of PLK1 K1 site in human HeLa cells lysate pre incubated for 15 mins followed by ATP acyl phosphate probe addition and measured after 10 mins by LC-MS/MS analysis. It counts as subcellular.
Assay [10] concerns the target Interleukin-1 receptor-associated kinase 1 (Homo sapiens, UniProt P51617). Description: Inhibition of IRAK1 in human HeLa cells lysate at 50 uM pre incubated for 15 mins followed by ATP acyl phosphate probe addition and measured after 10 mins by LC-MS/MS analysis relative to control. To be noted: time 25.0 min. It counts as subcellular.
Assay [11] is described as follows: Inhibition of NEK6/7 in human HeLa cells lysate at 50 uM pre incubated for 15 mins followed by ADP acyl phosphate probe addition and measured after 10 mins by LC-MS/MS analysis relative to control. To be noted: 25 min, condition cancer.
Assay [12] deals with Mitogen-activated protein kinase kinase kinase 5 (Homo sapiens) (UniProt Q99683). Description: Inhibition of MAP3K5 in human HeLa cells lysate at 2 uM pre incubated for 15 mins followed by ATP acyl phosphate probe addition and measured after 10 mins by LC-MS/MS analysis relative to control. It counts as subcellular. The note with it: time 25.0 min.
Sequence of Mitogen-activated protein kinase kinase kinase 5 (Homo sapiens) (Q99683 whole entry): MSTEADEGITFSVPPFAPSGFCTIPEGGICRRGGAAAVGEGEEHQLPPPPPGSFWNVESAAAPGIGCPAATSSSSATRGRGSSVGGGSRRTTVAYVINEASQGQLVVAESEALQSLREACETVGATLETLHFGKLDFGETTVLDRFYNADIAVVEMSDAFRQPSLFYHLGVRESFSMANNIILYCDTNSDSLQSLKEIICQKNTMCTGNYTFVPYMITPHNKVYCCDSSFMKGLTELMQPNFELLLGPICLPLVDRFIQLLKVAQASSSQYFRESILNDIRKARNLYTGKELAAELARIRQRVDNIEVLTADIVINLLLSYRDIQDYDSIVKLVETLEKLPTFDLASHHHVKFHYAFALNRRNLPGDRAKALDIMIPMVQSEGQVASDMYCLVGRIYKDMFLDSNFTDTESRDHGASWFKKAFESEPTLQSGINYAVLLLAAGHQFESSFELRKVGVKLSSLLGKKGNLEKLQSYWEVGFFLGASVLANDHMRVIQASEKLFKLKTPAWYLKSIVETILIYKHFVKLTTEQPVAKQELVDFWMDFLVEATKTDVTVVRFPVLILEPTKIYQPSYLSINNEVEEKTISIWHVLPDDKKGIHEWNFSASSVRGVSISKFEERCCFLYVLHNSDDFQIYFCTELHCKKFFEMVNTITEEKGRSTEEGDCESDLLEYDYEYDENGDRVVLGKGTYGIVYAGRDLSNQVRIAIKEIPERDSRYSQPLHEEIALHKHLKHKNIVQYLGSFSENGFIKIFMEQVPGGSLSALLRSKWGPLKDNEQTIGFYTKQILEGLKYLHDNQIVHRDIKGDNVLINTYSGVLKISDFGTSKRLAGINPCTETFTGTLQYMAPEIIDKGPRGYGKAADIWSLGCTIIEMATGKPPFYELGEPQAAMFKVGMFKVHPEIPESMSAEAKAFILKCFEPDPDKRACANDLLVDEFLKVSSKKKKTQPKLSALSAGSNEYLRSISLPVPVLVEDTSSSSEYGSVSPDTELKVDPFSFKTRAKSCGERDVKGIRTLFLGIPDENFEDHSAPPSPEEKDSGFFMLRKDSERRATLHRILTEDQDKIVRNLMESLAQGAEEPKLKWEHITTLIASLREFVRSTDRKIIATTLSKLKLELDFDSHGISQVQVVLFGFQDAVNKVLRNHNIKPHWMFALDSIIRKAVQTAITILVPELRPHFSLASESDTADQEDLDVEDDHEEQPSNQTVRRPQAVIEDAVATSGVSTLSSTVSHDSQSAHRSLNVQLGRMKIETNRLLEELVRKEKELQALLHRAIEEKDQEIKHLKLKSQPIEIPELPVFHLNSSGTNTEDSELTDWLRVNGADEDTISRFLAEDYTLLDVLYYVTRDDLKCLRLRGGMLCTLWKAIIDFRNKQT
The target of assay [13] is Serine/threonine-protein kinase Aurora (Homo sapiens, UniProt Q96GD4+Q9UQB9+O14965). Description: Inhibition of AurA/AurB/AurC in human HeLa cells lysate at 10 uM pre incubated for 15 mins followed by ATP acyl phosphate probe addition and measured after 10 mins by LC-MS/MS analysis relative to control. It counts as subcellular. The note with it: time 25.0 min. The gist of the method: as §1
Sequence of Serine/threonine-protein kinase Aurora (O14965 whole entry, looked up): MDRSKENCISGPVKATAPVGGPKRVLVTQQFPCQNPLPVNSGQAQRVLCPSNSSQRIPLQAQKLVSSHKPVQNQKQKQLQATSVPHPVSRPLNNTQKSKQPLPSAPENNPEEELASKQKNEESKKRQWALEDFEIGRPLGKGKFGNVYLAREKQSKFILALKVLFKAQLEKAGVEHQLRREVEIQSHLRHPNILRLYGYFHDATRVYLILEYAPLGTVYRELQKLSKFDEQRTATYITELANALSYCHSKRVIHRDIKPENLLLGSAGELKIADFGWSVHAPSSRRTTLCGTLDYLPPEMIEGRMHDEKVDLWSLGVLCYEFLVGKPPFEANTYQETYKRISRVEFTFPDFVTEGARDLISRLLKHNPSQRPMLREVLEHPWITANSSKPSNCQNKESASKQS
Sequence of Serine/threonine-protein kinase Aurora (Q96GD4 whole entry, looked up): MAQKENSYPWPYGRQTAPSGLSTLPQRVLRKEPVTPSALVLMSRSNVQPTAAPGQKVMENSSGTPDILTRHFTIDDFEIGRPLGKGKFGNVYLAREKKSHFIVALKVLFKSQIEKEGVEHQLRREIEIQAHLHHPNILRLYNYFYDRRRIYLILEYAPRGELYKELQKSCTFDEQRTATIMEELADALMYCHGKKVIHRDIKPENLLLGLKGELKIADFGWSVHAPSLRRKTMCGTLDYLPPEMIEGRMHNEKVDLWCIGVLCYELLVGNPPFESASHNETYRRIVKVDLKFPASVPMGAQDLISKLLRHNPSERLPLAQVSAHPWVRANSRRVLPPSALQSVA
Sequence of Serine/threonine-protein kinase Aurora (Q9UQB9 whole entry, looked up): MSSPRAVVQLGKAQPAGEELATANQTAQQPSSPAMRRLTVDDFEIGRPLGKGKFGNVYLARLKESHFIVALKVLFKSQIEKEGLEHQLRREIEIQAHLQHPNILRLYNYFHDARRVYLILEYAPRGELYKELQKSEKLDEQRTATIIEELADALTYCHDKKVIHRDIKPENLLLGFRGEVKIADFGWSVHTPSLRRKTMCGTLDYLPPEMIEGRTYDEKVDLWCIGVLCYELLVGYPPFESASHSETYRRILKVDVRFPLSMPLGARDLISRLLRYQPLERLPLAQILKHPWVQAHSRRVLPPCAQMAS

In assay [14] the target is Calcium/calmodulin-dependent protein kinase type II subunit delta (Homo sapiens, UniProt Q13557). Description: Inhibition of CAMK2d in human HeLa cells lysate at 10 uM pre incubated for 15 mins followed by ATP acyl phosphate probe addition and measured after 10 mins by LC-MS/MS analysis relative to control. It counts as subcellular. The note with it: time 25.0 min. In a few lines: as §1
Sequence of Calcium/calmodulin-dependent protein kinase type II subunit delta (Q13557 whole entry): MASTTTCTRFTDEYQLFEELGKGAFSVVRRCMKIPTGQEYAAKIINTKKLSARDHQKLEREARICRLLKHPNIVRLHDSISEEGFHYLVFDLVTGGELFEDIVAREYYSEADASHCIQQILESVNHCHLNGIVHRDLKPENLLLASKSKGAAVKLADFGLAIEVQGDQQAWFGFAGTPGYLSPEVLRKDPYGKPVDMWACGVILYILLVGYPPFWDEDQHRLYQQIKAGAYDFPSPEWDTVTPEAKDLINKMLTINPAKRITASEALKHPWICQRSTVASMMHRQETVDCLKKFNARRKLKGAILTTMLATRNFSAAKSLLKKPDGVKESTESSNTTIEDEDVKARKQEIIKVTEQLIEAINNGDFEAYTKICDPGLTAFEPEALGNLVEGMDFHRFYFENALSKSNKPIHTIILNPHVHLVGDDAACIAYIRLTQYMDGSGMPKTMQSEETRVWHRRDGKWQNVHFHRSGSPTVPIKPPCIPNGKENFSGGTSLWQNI

For assay [15], the target named is Serine/threonine-protein kinase PRP4 homolog (Homo sapiens, UniProt Q13523). Put plainly: Inhibition of PRP4 in human HeLa cells lysate pre incubated for 15 mins followed by ATP acyl phosphate probe addition and measured after 10 mins by LC-MS/MS analysis. It counts as subcellular.
Sequence of Serine/threonine-protein kinase PRP4 homolog (Q13523 whole entry): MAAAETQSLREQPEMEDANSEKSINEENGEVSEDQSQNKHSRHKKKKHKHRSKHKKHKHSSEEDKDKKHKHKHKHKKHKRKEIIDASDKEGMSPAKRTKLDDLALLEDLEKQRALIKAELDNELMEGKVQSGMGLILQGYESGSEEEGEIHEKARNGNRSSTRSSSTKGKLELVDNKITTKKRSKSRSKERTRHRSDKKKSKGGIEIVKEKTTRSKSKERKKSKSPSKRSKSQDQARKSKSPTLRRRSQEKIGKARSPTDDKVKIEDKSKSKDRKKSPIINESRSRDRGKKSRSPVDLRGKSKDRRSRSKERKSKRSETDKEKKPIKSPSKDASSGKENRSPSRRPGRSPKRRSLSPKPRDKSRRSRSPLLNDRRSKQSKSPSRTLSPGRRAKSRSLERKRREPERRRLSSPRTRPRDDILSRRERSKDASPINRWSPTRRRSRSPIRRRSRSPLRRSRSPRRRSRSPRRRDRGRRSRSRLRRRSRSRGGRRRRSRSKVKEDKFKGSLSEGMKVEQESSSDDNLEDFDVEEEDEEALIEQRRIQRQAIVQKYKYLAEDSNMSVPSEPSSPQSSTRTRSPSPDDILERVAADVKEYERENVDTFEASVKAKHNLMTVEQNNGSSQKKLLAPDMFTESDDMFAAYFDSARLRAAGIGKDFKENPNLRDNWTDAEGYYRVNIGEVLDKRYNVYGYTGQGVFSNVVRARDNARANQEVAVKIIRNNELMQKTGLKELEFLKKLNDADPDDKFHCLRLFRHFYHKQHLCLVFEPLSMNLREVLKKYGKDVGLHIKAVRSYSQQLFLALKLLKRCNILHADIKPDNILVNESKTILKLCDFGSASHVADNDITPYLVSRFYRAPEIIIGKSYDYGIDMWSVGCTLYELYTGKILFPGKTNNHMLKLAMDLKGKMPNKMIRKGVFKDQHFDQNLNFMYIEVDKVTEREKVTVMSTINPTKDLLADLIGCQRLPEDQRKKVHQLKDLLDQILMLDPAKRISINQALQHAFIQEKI

Sequence of Serine/threonine-protein kinase PLK1 (P53350 whole entry): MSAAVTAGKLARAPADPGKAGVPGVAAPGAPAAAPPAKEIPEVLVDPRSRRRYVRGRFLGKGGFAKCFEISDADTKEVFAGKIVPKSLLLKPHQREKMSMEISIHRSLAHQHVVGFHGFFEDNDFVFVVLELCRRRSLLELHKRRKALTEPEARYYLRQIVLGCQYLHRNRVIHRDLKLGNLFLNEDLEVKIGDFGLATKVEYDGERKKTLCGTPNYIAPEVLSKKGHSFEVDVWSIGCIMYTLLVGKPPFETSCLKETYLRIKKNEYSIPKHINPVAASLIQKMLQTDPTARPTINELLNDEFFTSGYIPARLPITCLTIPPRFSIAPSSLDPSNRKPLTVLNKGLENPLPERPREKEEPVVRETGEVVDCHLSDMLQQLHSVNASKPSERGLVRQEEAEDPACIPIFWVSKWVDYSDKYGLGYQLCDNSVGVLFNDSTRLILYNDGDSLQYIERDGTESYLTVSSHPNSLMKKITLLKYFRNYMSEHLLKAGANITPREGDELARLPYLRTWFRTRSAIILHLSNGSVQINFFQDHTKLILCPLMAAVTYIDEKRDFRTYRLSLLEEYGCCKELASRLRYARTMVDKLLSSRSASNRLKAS

Consider `CCOc1cc(N2CCC(O)CC2)ccc1Nc1ncc2c(n1)N(C)c1ccccc1C(=O)N2C`, for which the inhibition was 22.3% in [1]; 9.8% in assay [2]; -6.7% in assay [5]; 13.4% in [6]; 13.9% in assay [8]; -8.3% in assay [10]. Also, the results for the inhibition in assay [12], in assay [13] and in [14] were -6.5%, -7.7% and 3.2%, respectively. The pIC50 in [3], in assay [9] and in assay [15] was under 4.30 in each case. For the same compound, in assay [4], the result was Active. Also, the inhibition at 50 µM in assay [7] was -80.5%; in assay [11], 5.6%.

One may read the inhibition as the drop in the measured response relative to a control, in per cent. By pIC50 is commonly meant the negative decadic logarithm of the IC50, by convention in mol/L.
